The source made the active and inactive calls. The calls are words filed in the database; no cut-off is given here.
Legend:
[1] = molecular target: Hypoxia-inducible factor 1-alpha (Homo sapiens) (UniProt Q16665); test: Inhibition of HIF1alpha transcriptional activity in hypoxia-induced human HCCLM3 cells co-transfected with luciferase reporter plasmid containing five copies of HREs and pRL-SV40 plasmid encoding Renilla luciferase at 10 uM incubated with compound under normoxia for 1 hr followed by hypoxia induction and measured after 24 hrs by HRE-dependent dual luciferase reporter gene assay relative to control
Sequence of Hypoxia-inducible factor 1-alpha (Homo sapiens) (Q16665 whole entry, looked up): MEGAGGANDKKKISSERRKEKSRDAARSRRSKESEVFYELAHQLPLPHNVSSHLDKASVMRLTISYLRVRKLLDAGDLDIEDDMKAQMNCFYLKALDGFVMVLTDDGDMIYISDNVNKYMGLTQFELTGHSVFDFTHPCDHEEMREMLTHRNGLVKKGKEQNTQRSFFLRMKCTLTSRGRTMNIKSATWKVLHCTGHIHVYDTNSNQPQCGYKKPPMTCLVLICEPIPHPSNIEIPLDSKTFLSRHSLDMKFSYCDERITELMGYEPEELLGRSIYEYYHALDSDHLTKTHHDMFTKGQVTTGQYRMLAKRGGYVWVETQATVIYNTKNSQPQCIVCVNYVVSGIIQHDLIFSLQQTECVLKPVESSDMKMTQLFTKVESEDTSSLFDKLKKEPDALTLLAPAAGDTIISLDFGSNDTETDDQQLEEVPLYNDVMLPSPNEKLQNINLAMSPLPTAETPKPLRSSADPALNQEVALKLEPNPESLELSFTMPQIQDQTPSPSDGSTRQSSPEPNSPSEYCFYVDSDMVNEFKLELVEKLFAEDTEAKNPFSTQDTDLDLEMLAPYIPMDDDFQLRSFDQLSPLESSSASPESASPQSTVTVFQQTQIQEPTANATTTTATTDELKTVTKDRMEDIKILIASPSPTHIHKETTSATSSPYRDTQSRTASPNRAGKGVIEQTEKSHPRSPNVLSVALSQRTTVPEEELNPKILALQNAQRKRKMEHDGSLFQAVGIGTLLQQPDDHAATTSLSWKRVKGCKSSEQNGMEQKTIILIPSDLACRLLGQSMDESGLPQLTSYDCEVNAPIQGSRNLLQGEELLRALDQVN
How it was run: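 LM3 cells co-transfected with firefly luciferase reporter carrying five HRE copies plus pRL-SV40 Renilla plasmid; after transfection treated and kept under hypoxia; firefly luminescence normalized to Renilla. Single-point inhibition rate at 10 μM; IC50 for selected compounds.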

[2] = Cytotoxicity against human HCCLM3 cells assessed as reduction in cell viability incubated for 48 hrs by MTT assay; assay type: cell-based
[3] = test system: HCCLM3; test: Inhibition of HIF1alpha accumulation in hypoxia-induced human HCCLM3 cells at 10 uM incubated with compound under normoxia for 1 hr followed by hypoxia induction and measured after 24 hrs by Western blot analysis; assay type: functional, cell-based
How it was run: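 LM3 cells treated at 10 μM under hypoxia; HIF-1α protein by western blot, LW6 as reference.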

[4] = species on record: Danio rerio; test: Antiangiogenic activity in […]/EGFP transgenic zebrafish embryo assessed as destruction of subintestinal vessel at 0.5 uM incubated for 24 hrs by confocal microscopic method; assay type: functional, organism-based
How it was run: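 Transgenic zebrafish with GFP-labeled vascular endothelium; embryos selected, […], exposed 24 h to 0.5 or 1 μM (DMSO vehicle, n = 10; apatinib 0.5 μM reference); SIVs imaged by confocal microscopy and counted per field; means ± SD, three independent experiments.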

inhibition [1] [%]	Structure (SMILES)	further results
36.9	O=C(NCCc1ccc(O)cc1)c1ccc(-c2ccccc2)cn1	–
67.3	O=C(NCCc1ccncc1)c1nnc(-c2ccccc2)o1	CC50 at 48 h [2]: > 50 µM
58.2	O=C(NCCc1ccc(Cl)cc1)c1ccc(-c2ccccc2)cn1	–
12.8	Cc1ccc(C(=O)NCCc2ccncc2)o1	–
21.2	Cc1nc(C(=O)NCCc2ccccc2)cs1	HIF-1α accumulation inhibition (qualitative) [3]: Active
91.4	O=C(NCCc1ccccc1F)c1ccc(-c2ccccc2)cn1	CC50 at 48 h [2]: > 50 µM
64.6	O=C(NCCc1cccc(Cl)c1)c1ccc(-c2ccccc2)cn1	CC50 at 48 h [2]: > 50 µM
41.8	O=C(NCCc1ccccc1Cl)c1nnc(-c2ccccc2)o1	–
19.9	O=C(NCCc1ccncc1)c1csc(-c2ccncc2)n1	–
54.1	O=C(NCCc1ccccc1Cl)c1csc(-c2ccccc2)n1	–
2.4	Cc1nc(C(=O)NCCc2cccnc2)cs1	–
68.4	O=C(NCCc1ccccc1Cl)c1ccc(-c2ccccc2)cn1	CC50 at 48 h [2]: > 50 µM
45.3	Cc1ccc(C(=O)NCCc2ccccc2Cl)cc1	–
55.3	O=C(NCCc1ccccc1F)c1ccc(-c2cccc(F)c2)cn1	–
42.7	Cc1nc(C(=O)NCCc2ccccc2Cl)cs1	–
6.5	Cc1nc(C(=O)NCCCc2ccccc2)cs1	–
48.7	O=C(NCCc1ccncc1)c1csc(-c2ccccc2)n1	–
18.4	O=C(NCCc1ccccc1Cl)c1csc(-c2ccncc2)n1	–
88.2	O=C(NCCc1ccccc1F)c1ccc(-c2ccsc2)cn1	CC50 at 48 h [2]: > 50 µM
44.5	O=C(NCCc1cccnc1)c1ccc(-c2ccccc2)cn1	–
77.2	O=C(NCCc1ccccc1Cl)c1ccc(-c2ccccc2)cc1	CC50 at 48 h [2]: > 50 µM
60.7	O=C(NCCc1ccncc1)c1ccc(-c2ccccc2)cn1	CC50 at 48 h [2]: > 50 µM
83.8	O=C(NCCc1ccccc1F)c1ccc(-c2ccccc2F)cn1	CC50 at 48 h [2]: > 50 µM
38.7	O=C(NCCc1ccncc1)c1coc(-c2ccccc2)n1	–

inhibition [1] [%]	Structure (SMILES)	further results
33.9	O=C(NCCc1ccncc1)c1csc(-c2cccnc2)n1	–
57.5	O=C(NCCc1ccccc1F)c1ccc(-c2ccncc2)cn1	–
47.4	O=C(NCCc1ccncc1)c1ccc(-c2ccccc2)nc1	–
80	O=C(NCCc1ccccc1F)c1ccc(-c2cccs2)cn1	CC50 at 48 h [2]: > 50 µM
36.4	Cc1cccc(C(=O)NCCc2ccncc2)n1	–
36.9	O=C(NCCc1ccncc1)c1nc(-c2ccccc2)no1	–
52.3	O=C(NCCc1ccccc1Cl)c1ncc(-c2ccccc2)o1	–
56.7	O=C(NCCc1ccccc1Cl)c1cc(-c2ccccc2)ncn1	–
3.1	Cc1nc(C(=O)NCc2ccccc2)cs1	–
0.3	O=C(NCCc1ccccc1F)c1ccc(-c2cccc(O)c2)cn1	–
43.7	O=C(NCCc1ccccn1)c1ccc(-c2ccccc2)cn1	–
21.6	O=C(NCCc1ccccc1Cl)c1csc(-c2cccnc2)n1	–
73.5	COC(=O)c1ccc(O)c(NC(=O)COc2ccc(C34CC5CC(CC(C5)C3)C4)cc2)c1	HIF-1α accumulation inhibition (qualitative) [3]: Active; CC50 at 48 h [2]: > 50 µM
61.5	O=C(NCCc1ccncc1)c1nccc(-c2ccccc2)n1	CC50 at 48 h [2]: > 50 µM
49.7	O=C(NCCc1ccncc1)c1noc(-c2ccccc2)n1	–
40.5	O=C(NCCc1ccccc1Cl)c1noc(-c2ccccc2)n1	–
82.2	O=C(NCCc1ccccc1)c1ccc(-c2ccccc2)cn1	CC50 at 48 h [2]: > 50 µM
31.3	Cc1nc(C(=O)NCCc2ccncc2)cs1	–
–	N#CC1(c2ccc(NC(=O)c3cccnc3NCc3ccncc3)cc2)CCCC1	Activity [4]: Active
0.6	Cc1nc(C(=O)NCCc2ccc(Cl)cc2)cs1	–
33.2	O=C(NCCc1ccccc1F)c1ccc(-c2ccc(O)cc2)cn1	–
46.1	O=C(NCCc1ccc(F)cc1)c1ccc(-c2ccccc2)cn1	–
40.2	O=C(NCCc1ccc([N+](=O)[O-])cc1)c1ccc(-c2ccccc2)cn1	–
3.1	Cc1ccc(C(=O)NCCc2ccncc2)cc1	–

inhibition [1] [%]	Structure (SMILES)	further results
17.4	Cc1ccc(C(=O)NCCc2ccccc2Cl)o1	–
51.4	O=C(NCCc1ccccc1Cl)c1coc(-c2ccccc2)n1	–
42	O=C(NCCc1ccncc1)c1ccc(-c2ccccc2)cc1	–
53.5	O=C(NCCc1ccncc1)c1ncc(-c2ccccc2)o1	–
5.1	Cc1nc(C(=O)NCCc2ccccn2)cs1	–
44.1	O=C(NCCc1ccccc1Cl)c1nc(-c2ccccc2)no1	–
37.3	Cc1cccc(C(=O)NCCc2ccccc2Cl)n1	–
43.6	O=C(NCCc1ccccc1F)c1ccc(-c2ccccc2O)cn1	–
45.1	O=C(NCCc1ccccc1Cl)c1ccc(-c2ccccc2)nc1	–
62.7	N#Cc1ccccc1-c1ccc(C(=O)NCCc2ccccc2F)nc1	CC50 at 48 h [2]: > 50 µM
41.2	O=C(NCCc1ccccc1F)c1ccc(-c2ccc(F)cc2)cn1	–
57.2	O=C(NCCc1ccccc1F)c1ccc(-c2ccco2)cn1	–
44.5	N#Cc1cccc(-c2ccc(C(=O)NCCc3ccccc3F)nc2)c1	–
45.6	COc1ccc(-c2ccc(C(=O)NCCc3ccccc3F)nc2)cc1	–
31.8	Cc1ccc(CCNC(=O)c2ccc(-c3ccccc3)cn2)cc1	–
73.4	O=C(NCCc1ccccc1F)c1ccc(-c2ccoc2)cn1	HIF-1α accumulation inhibition (qualitative) [3]: Active; CC50 at 48 h [2]: > 50 µM
1.2	Cc1nc(C(=O)NCCc2cccc(Cl)c2)cs1	–
29.5	O=C(NCCc1ccccc1F)c1ccc(-c2cn[nH]c2)cn1	HIF-1α accumulation inhibition (qualitative) [3]: Active
58.7	O=C(NCCc1cccc(F)c1)c1ccc(-c2ccccc2)cn1	–
60.2	Nc1ccc(CCNC(=O)c2ccc(-c3ccccc3)cn2)cc1	CC50 at 48 h [2]: > 50 µM
13.1	N#Cc1ccc(-c2ccc(C(=O)NCCc3ccccc3F)nc2)cc1	–
53.8	COc1cccc(-c2ccc(C(=O)NCCc3ccccc3F)nc2)c1	–

Source: ChEMBL document CHEMBL4354811, “Discovery of Novel Aryl Carboxamide Derivatives as Hypoxia-Inducible Factor 1α Signaling Inhibitors with Potent Activities of Anticancer Metastasis” (J Med Chem, 2019)
